Laboratory results published in ChEMBL document CHEMBL1177671, “Synthesis and cytotoxic activity of a new potential DNA bisintercalator: 1,4-Bis{3-[N-(4-chlorobenzo[g]phthalazin-1-yl)aminopropyl]}piperazine” (Bioorg Med Chem, 2010).

Tests used:
HT-29 = test: Cytotoxicity against human HT-29 cells after 72 hrs by XTT assay; format: functional, cell-based; conditions: HT-29, 72 h
Summary of the method: (§1)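 Cells grown in DMEM with 10% heat-inactivated FBS, 2 mM L-glutamine, penicillin/streptomycin at 37 °C, 5% CO2, and tested Mycoplasma-negative. 1.5 × 10³ cells per well were exposed to compound over 10^-4 to 10^-9 M for 72 h at 37 °C, then read by XTT proliferation assay. Done in triplicate; IC50 is the concentration giving 50% proliferation inhibition versus untreated controls.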

MCF7 = test: Cytotoxicity against human MCF7 cells after 72 hrs by XTT assay; format: functional, cell-based; conditions: MCF7, 72 h; summary of the method: as §1
SF-268 = test: Cytotoxicity against human SF268 cells after 72 hrs by XTT assay; format: functional, cell-based; conditions: SF-268, 72 h; summary of the method: as §1
NCI-H460 = test: Cytotoxicity against human NCI-H460 cells after 72 hrs by XTT assay; format: functional, cell-based; conditions: NCI-H460, 72 h; summary of the method: as §1
Calf thymus DNA = test: Binding affinity to calf thymus DNA assessed as change in melting temperature; format: nucleic-acid assay; conditions: Bos taurus
Summary of the method: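 ct-DNA sonicated, filtered (0.45 µm) and held in sodium cacodylate buffer, I = 0.05 mol dm^-3, pH 7.0, at 7.5 × 10^-6 M base pairs. Melting was followed by absorbance at 260 nm versus temperature with increasing ligand, ligand absorbance subtracted and normalised. Tm is the transition midpoint (first-derivative maximum or tangent method). ΔTm = Tm(complex) − Tm(free DNA), averaged over ≥3 runs, error 0.5 °C.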

Row | Tm (Calf thymus DNA) [°C] | SMILES | IC50 (HT-29) [nM] | IC50 (MCF7) [nM] | IC50 (SF-268) [nM] | IC50 (NCI-H460) [nM]
1 | – | CCCCNc1nnc(NCCCC)c2cc3ccccc3cc12 | 2350 | 2470 | 2630 | 2030
2 | – | NCCCN1CCN(CCCNc2nnc(Cl)c3cc4ccccc4cc23)CC1 | 10500 | 9200 | 12600 | 8800
3 | – | CCCCCNc1nnc(NCCCCC)c2cc3ccccc3cc12 | 2700 | 2570 | 2700 | 2370
4 | – | c1ccc(CCNc2nnc(NCCc3ccccc3)c3cc4ccccc4cc23)cc1 | 2950 | 2570 | 2630 | 1830
5 | 20.6 | COc1cccc2c1C(=O)c1c(O)c3c(c(O)c1C2=O)C[C@@](O)(C(=O)CO)C[C@@H]3O[C@H]1C[C@H](N)[C@H](O)[C@H](C)O1 [DOXORUBICIN] | 280 | 324 | 220 | 264
6 | – | CCCCNc1nnc(Cl)c2cc3ccccc3cc12 | > 100000 | > 100000 | 88000 | 85500
7 | – | Clc1nnc(NCCCN2CCN(CCCNc3nnc(Cl)c4cc5ccccc5cc34)CC2)c2cc3ccccc3cc12 | 497 | 863 | 665 | 742
